# Reference: ChEMBL document CHEMBL1123804, “Beta-substituted cysteines as sequestering agents for ethanol-derived acetaldehyde in vivo” (1987)
# Columns and labels:
# Type in all cases: functional
# Rattus norvegicus [1] = assay: Compound tested for the percentage of administered dose excreted in rat urine was determined in 0-24 hr
# In short: (§1)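 Labeled material (14C on the acetaldehyde part, with unlabeled carrier, in water) was dosed at 8.0 mmol/kg, 1.0 mL/100 g, to two overnight-fasted male Sprague-Dawley-descent rats (207 g, 247 g) kept in all-glass metabolism cages. Urine was collected separately at 2, 4, 8, 16 and 24 h. Duplicate samples were counted by liquid scintillation, and results are averaged ± SD across the two animals.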
# Rattus norvegicus [2] = assay: Compound tested for the percentage of administered dose excreted in rat urine was determined in 4-8h; in short: as §1
# Rattus norvegicus [3] = species: Rattus norvegicus; assay: Compound tested for the percentage of CO2 expired in rat was determined in 4-8h
# In short: (§2)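 14C label on the acetaldehyde moiety, diluted with unlabeled carrier in water and given at 8.0 mmol/kg (1.0 mL/100 g; radioactivity of the solution counted in duplicate). Two male Sprague-Dawley-descent rats (207 g, 247 g) were fasted overnight and housed in all-glass metabolism cages. Expired CO2 went into two successive cold methoxyethanol/ethanolamine (2:1) traps, sampled at 2, 4, 8, 16 and 24 h. Duplicates were counted by liquid scintillation, and values are the mean ± SD of two animals.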
# Rattus norvegicus [4] = assay: Compound tested for the percentage of administration dose excreted in rat feces was determined in 0-24 hr
# In short: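 A radiolabeled dose (14C in the acetaldehyde moiety, with carrier, in water) of 8.0 mmol/kg at 1.0 mL/100 g went to two overnight-fasted male Sprague-Dawley-descent rats (207 g, 247 g) in all-glass metabolism cages. Feces collected over 24 h were lyophilized and pulverized, and 250-mg samples were combusted to 14CO2 for scintillation counting. Values are the mean ± SD of two animals.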
# Rattus norvegicus [5] = species: Rattus norvegicus; assay: Compound tested for the percentage of CO2 expired in rat was determined in 8-16h; in short: as §2
# Rattus norvegicus [6] = species: Rattus norvegicus; assay: Compound tested for the percentage of CO2 expired in rat was determined in 2-4h; in short: as §2
# Rattus norvegicus [7] = assay: Compound tested for the percentage of administered dose excreted in rat urine was determined in 16-24h; in short: as §1
# Rattus norvegicus [8] = assay: Compound tested for the percentage of administered dose excreted in rat urine was determined in 8-16h; in short: as §1
# Rattus norvegicus [9] = species: Rattus norvegicus; assay: Compound tested for the percentage of CO2 expired in rat was determined in 0-24 hr; in short: as §2
# Rattus norvegicus [10] = species: Rattus norvegicus; assay: Compound tested for the percentage of CO2 expired in rat was determined in 16-24h; in short: as §2
# Rattus norvegicus [11] = assay: Compound tested for the percentage of administered dose excreted in rat urine was determined in 2-4h; in short: as §1
# Rattus norvegicus [12] = species: Rattus norvegicus; assay: Compound tested for the percentage of CO2 expired in rat was determined in 0-2 hr; in short: as §2
# Rattus norvegicus [13] = assay: Compound tested for the percentage of administered dose excreted in rat urine was determined in 0-2 hr; in short: as §1
smiles,measurement,setting,value
CC1N[C@@H](C(=O)O)C(C)(C)S1 (stereo partly drawn),Excreted,Rattus norvegicus [1],79.2%
same,Excreted,Rattus norvegicus [2],12.7%
same,Excreted,Rattus norvegicus [3],1.36%
same,Excreted,Rattus norvegicus [4],1.38%
same,Excreted,Rattus norvegicus [5],0.48%
same,Excreted,Rattus norvegicus [6],1.7%
same,Excreted,Rattus norvegicus [7],1.18%
same,Excreted,Rattus norvegicus [8],3.12%
same,Excreted,Rattus norvegicus [9],5.83%
same,Excreted,Rattus norvegicus [10],0.28%
same,Excreted,Rattus norvegicus [11],25.9%
same,Excreted,Rattus norvegicus [12],2.01%
same,Excreted,Rattus norvegicus [13],36.3%
